According to ChEMBL document CHEMBL1773052, “3-Trifluoromethylquinoxaline N,N'-dioxides as anti-trypanosomatid agents. Identification of optimal anti-T. cruzi agents and mechanism of action studies” (J Med Chem, 2011):

System: Trypanosoma cruzi
Experiment: Antitrypanosomal activity against Trypanosoma cruzi Tulahuen 2 epimastigotes assessed as growth inhibition at 25 uM after 5 days relative to control
Type: functional
Conditions: Tulahuen 2, 120 h, read-out: GI
In short: (§1)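 Epimastigotes grown axenically at 28 °C in BHI-tryptose + 5% FBS; a 10-day stationary culture was inoculated to 1 × 10⁶ cells/mL. Drug added from DMSO stock, final DMSO ≤0.4%, vehicle control. A600 read daily. PGI on day 5 corrects for day-0 absorbance, relative to control. […] Three independent experiments.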

Row | Compound | inhibition of growth at 25 µM
1 | CCOC(=O)c1c(-c2ccccc2)[n+]([O-])c2cc(Cl)ccc2[n+]1[O-] | 88%
2 | CC(=O)c1c(C(F)(F)F)[n+]([O-])c2ccccc2[n+]1[O-] | 100%
3 | Cc1ccc2c(c1)[n+]([O-])c(C)c(C(=O)c1ccccc1)[n+]2[O-] | 8%
4 | Cc1c(Cc2ccccc2)[n+]([O-])c2ccc(Cl)cc2[n+]1[O-] | 0%
5 | CC(C)C(=O)c1c(C(F)(F)F)[n+]([O-])c2ccccc2[n+]1[O-] | 100%
6 | O=C(c1ccccc1)c1c(C(F)F)[n+]([O-])c2ccccc2[n+]1[O-] | 35.8%
7 | Cc1cc2c(cc1C)[n+]([O-])c(C(=O)Nc1ccccc1C)c(C)[n+]2[O-] | 12%
8 | CC(C)C(=O)c1c(C(F)(F)F)[n+]([O-])c2cc(F)c(F)cc2[n+]1[O-] | 23.6%
9 | Cc1ccccc1NC(=O)c1c(C)[n+]([O-])c2ccccc2[n+]1[O-] | 21%
10 | CC(C)(C)C(=O)c1nc2ccccc2nc1C(F)(F)F | 43%
11 | CCOC(=O)c1c(-c2ccccc2)[n+]([O-])c2cc(OC)ccc2[n+]1[O-] | 0%
12 | O=C(c1ccc(Cl)cc1)c1c(C(F)(F)F)[n+]([O-])c2ccccc2[n+]1[O-] | 100%
13 | Cc1cc2c(cc1C)[n+]([O-])c(C(F)(F)F)c(C(=O)c1ccccc1)[n+]2[O-] | 72%
14 | CCOC(=O)c1c(C)[n+]([O-])c2cc(C)c(C)cc2[n+]1[O-] | 1%
15 | Cc1cc2c(cc1C)[n+]([O-])c(C(=O)NC(C)(C)C)c(C)[n+]2[O-] | 0%
16 | O=C(c1c(C(F)(F)F)[n+]([O-])c2ccccc2[n+]1[O-])N1CCN(c2ccc(Cl)cc2)CC1 | 100%

Row | Compound | inhibition of growth at 25 µM
17 | CCC(=O)c1c(C(F)(F)F)[n+]([O-])c2cc(F)c(F)cc2[n+]1[O-] | 100%
18 | CCOC(=O)c1c(-c2ccccc2)[n+]([O-])c2cc(F)c(F)cc2[n+]1[O-] | 100%
19 | CC(C)C(=O)c1c(C(F)(F)F)[n+]([O-])c2cc(Cl)c(Cl)cc2[n+]1[O-] | 100%
20 | COc1ccc2c(c1)[n+]([O-])c(C)c(C(=O)c1ccccc1)[n+]2[O-] | 9%
21 | Cc1ccc2c(c1)[n+]([O-])c(C(F)F)c(C(=O)c1ccccc1)[n+]2[O-] | 50.8%
22 | CC(=O)c1c(C)[n+]([O-])c2ccccc2[n+]1[O-] [MEQUINDOX] | 29%
23 | Cc1cc2c(cc1C)[n+]([O-])c(C(=O)Nc1ccccc1)c(C)[n+]2[O-] | 16%
24 | O=C(c1ccccc1)c1c(C(F)F)[n+]([O-])c2cc(Cl)ccc2[n+]1[O-] | 100%
25 | CC(C)(C)C(=O)c1c(C(F)(F)F)[n+]([O-])c2cc(F)c(F)cc2[n+]1[O-] | 100%
26 | Cc1ccc2c(c1)[n+]([O-])c(C(F)(F)F)c(C(=O)c1ccccc1)[n+]2[O-] | 99%
27 | O=C(c1cccs1)c1c(C(F)(F)F)[n+]([O-])c2cc(F)c(F)cc2[n+]1[O-] | 100%
28 | O=C(c1ccco1)c1c(C(F)(F)F)[n+]([O-])c2cc(F)c(F)cc2[n+]1[O-] | 100%
29 | O=C(c1cccc2ccccc12)c1c(C(F)(F)F)[n+]([O-])c2ccccc2[n+]1[O-] | 100%
30 | CC(=O)c1c(C)[n+]([O-])c2cc(Cl)c(Cl)cc2[n+]1[O-] | 60%
31 | O=C(c1ccc(Cl)cc1)c1c(C(F)(F)F)[n+]([O-])c2cc(F)c(F)cc2[n+]1[O-] | 100%
32 | Cc1c(Cc2ccccc2)[n+]([O-])c2ccccc2[n+]1[O-] | 0%

System: not listed separately
Experiment: Cytotoxicity against mouse J774 cells
Type: cell-based
Conditions: read-out: ID50 (the source's name)

Row | Compound | CC50
33 | CC(=O)c1c(C(F)(F)F)[n+]([O-])c2ccccc2[n+]1[O-] | 8.55 µM
34 | CC(C)C(=O)c1c(C(F)(F)F)[n+]([O-])c2cc(F)c(F)cc2[n+]1[O-] | 11.5 µM
35 | O=C(c1ccc(Cl)cc1)c1c(C(F)(F)F)[n+]([O-])c2ccccc2[n+]1[O-] | 8.5 µM
36 | O=C(c1c(C(F)(F)F)[n+]([O-])c2ccccc2[n+]1[O-])N1CCN(c2ccc(Cl)cc2)CC1 | 8.25 µM
37 | CC(C)(C)C(=O)c1c(C(F)(F)F)[n+]([O-])c2cc(F)c(F)cc2[n+]1[O-] | 16.2 µM
38 | O=C(c1cccc2ccccc12)c1c(C(F)(F)F)[n+]([O-])c2ccccc2[n+]1[O-] | 7.92 µM

System: Trypanosoma cruzi
Experiment: Antitrypanosomal activity against Trypanosoma cruzi Tulahuen 2 epimastigotes assessed as growth inhibition after 5 days
Type: functional
Conditions: Tulahuen 2, 120 h, read-out: ID50
In short: as §1

Row | Compound | IC50
39 | CCOC(=O)c1c(-c2ccccc2)[n+]([O-])c2cc(Cl)ccc2[n+]1[O-] | 12.5 µM
40 | CC(=O)c1c(C(F)(F)F)[n+]([O-])c2ccccc2[n+]1[O-] | 3 µM
41 | CC(C)C(=O)c1c(C(F)(F)F)[n+]([O-])c2ccccc2[n+]1[O-] | > 2.5 µM
42 | O=C(c1ccc(Cl)cc1)c1c(C(F)(F)F)[n+]([O-])c2ccccc2[n+]1[O-] | 1.6 µM
43 | Cc1cc2c(cc1C)[n+]([O-])c(C(F)(F)F)c(C(=O)c1ccccc1)[n+]2[O-] | 1.4 µM
44 | O=C(c1c(C(F)(F)F)[n+]([O-])c2ccccc2[n+]1[O-])N1CCN(c2ccc(Cl)cc2)CC1 | 0.79 µM
45 | CCC(=O)c1c(C(F)(F)F)[n+]([O-])c2cc(F)c(F)cc2[n+]1[O-] | 0.5 µM
46 | CCOC(=O)c1c(-c2ccccc2)[n+]([O-])c2cc(F)c(F)cc2[n+]1[O-] | 3.3 µM
47 | CC(C)C(=O)c1c(C(F)(F)F)[n+]([O-])c2cc(Cl)c(Cl)cc2[n+]1[O-] | 1.4 µM
48 | Cc1ccc2c(c1)[n+]([O-])c(C(F)F)c(C(=O)c1ccccc1)[n+]2[O-] | 25 µM
49 | O=C(c1ccccc1)c1c(C(F)F)[n+]([O-])c2cc(Cl)ccc2[n+]1[O-] | 6.4 µM
50 | CC(C)(C)C(=O)c1c(C(F)(F)F)[n+]([O-])c2cc(F)c(F)cc2[n+]1[O-] | 4.9 µM
51 | Cc1ccc2c(c1)[n+]([O-])c(C(F)(F)F)c(C(=O)c1ccccc1)[n+]2[O-] | 1.3 µM
52 | O=C(c1cccs1)c1c(C(F)(F)F)[n+]([O-])c2cc(F)c(F)cc2[n+]1[O-] | 2.8 µM
53 | O=C(c1ccco1)c1c(C(F)(F)F)[n+]([O-])c2cc(F)c(F)cc2[n+]1[O-] | 2.5 µM
54 | O=C(c1cccc2ccccc12)c1c(C(F)(F)F)[n+]([O-])c2ccccc2[n+]1[O-] | 1.4 µM
55 | CC(=O)c1c(C)[n+]([O-])c2cc(Cl)c(Cl)cc2[n+]1[O-] | 18.4 µM
56 | O=C(c1ccc(Cl)cc1)c1c(C(F)(F)F)[n+]([O-])c2cc(F)c(F)cc2[n+]1[O-] | 2.5 µM

System: not listed separately
Experiment: Selectivity index, ratio of ID50 for mouse J774 cells to ID50 for Trypanosoma cruzi Tulahuen 2 epimastigotes
Type: toxicity, cell-based
Conditions: J774 cells versus Trypanosoma cruzi Tulahuen 2 epimastigotes, read-out: Selectivity Index

Row | Compound | selectivity ratio
57 | CC(=O)c1c(C(F)(F)F)[n+]([O-])c2ccccc2[n+]1[O-] | 2.8
58 | CC(C)C(=O)c1c(C(F)(F)F)[n+]([O-])c2cc(F)c(F)cc2[n+]1[O-] | < 0.5
59 | O=C(c1ccc(Cl)cc1)c1c(C(F)(F)F)[n+]([O-])c2ccccc2[n+]1[O-] | 5.3
60 | O=C(c1c(C(F)(F)F)[n+]([O-])c2ccccc2[n+]1[O-])N1CCN(c2ccc(Cl)cc2)CC1 | 10.4
61 | CC(C)(C)C(=O)c1c(C(F)(F)F)[n+]([O-])c2cc(F)c(F)cc2[n+]1[O-] | < 0.6
62 | O=C(c1cccc2ccccc12)c1c(C(F)(F)F)[n+]([O-])c2ccccc2[n+]1[O-] | 5.5
